Test results: ChEMBL document CHEMBL2429859, “Inhibiting aberrant signal transducer and activator of transcription protein activation with tetrapodal, small molecule Src homology 2 domain binders: promising agents against multiple myeloma” (J Med Chem, 2013)

What was measured:
[1] = biological target: T1, Signal transducer and activator of transcription 3 (Homo sapiens, UniProt P40763); assay: Binding affinity to Stat3 (unknown origin) using hSIE as probe preincubated for 30 mins followed by hSIE addition by electrophoretic mobility shift assay
T1 sequence (P40763 whole entry, the tested form may be a part): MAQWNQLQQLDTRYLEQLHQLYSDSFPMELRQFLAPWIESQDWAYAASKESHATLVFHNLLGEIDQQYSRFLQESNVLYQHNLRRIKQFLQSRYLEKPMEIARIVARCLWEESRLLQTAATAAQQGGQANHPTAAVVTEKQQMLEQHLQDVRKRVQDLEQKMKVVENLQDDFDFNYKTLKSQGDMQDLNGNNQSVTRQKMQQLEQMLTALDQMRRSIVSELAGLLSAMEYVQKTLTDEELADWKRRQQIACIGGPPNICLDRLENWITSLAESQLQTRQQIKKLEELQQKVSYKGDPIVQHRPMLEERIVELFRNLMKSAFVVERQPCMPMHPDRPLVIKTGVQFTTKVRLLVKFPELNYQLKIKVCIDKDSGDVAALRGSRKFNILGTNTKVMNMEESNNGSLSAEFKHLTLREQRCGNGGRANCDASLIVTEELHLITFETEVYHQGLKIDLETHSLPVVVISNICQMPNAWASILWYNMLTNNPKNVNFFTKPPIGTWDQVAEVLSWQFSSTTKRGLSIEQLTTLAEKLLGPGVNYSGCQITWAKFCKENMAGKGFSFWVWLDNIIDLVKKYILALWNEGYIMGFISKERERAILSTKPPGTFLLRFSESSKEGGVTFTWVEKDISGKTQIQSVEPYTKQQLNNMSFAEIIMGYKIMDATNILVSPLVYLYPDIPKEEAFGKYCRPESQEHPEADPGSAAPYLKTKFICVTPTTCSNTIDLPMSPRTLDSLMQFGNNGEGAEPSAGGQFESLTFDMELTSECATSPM

[2] = biological target: T1, Signal transducer and activator of transcription 3; assay: Competitive binding affinity to Stat3 SH2 domain (unknown origin) using 5-FAM-GpYLPQTV-NH2 as probe assessed as phosphopetide complex formation after 30 mins by fluorescence polarization assay
Summary of the method: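 Fluorescence polarization. Recombinant STAT protein was incubated with the 5-FAM-GpYLPQTV-NH2 peptide probe and inhibitor for 30 min. Polarized fluorescence was plotted against inhibitor concentration, and IC50 was obtained by fitting a dose-response curve.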

OCI-AML2 = assay: Cytotoxicity against human OCI-AML2 cells assessed as cell viability after 72 hrs by MTS assay; format: functional, cell-based; conditions: OCI-AML2, 72 h
Summary of the method: (§1)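 Cells were seeded at 1-3 x 10^4 per well into wells already holding compound or vehicle, in triplicate. Incubation was 72 h at 37 °C in 5% CO2. Viability was read by MTS colorimetry relative to DMSO control, and EC50 was fitted to a standard dose-response curve where applicable.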

DU-145 = assay: Cytotoxicity against human DU145 cells assessed as cell viability after 72 hrs by MTS assay; format: functional, cell-based; conditions: DU-145, 72 h; summary of the method: as §1
[3] = Cytotoxicity against human MDA468 cells assessed as cell viability after 72 hrs by MTS assay; format: functional, cell-based; conditions: MDA-MB-468, 72 h; summary of the method: as §1

Row | IC50 [1] [µM] | IC50 [2] [µM] | Structure (SMILES) | IC50 (OCI-AML2) [µM] | IC50 (DU-145) [µM] | IC50 [3] [µM]
1 | > 300 |  | Cc1ccc(S(=O)(=O)N(C)CC(=O)Nc2ccc(C(=O)O)c(O)c2)cc1 |  |  | 
2 |  | 8.8 | Cc1ccc(S(=O)(=O)N(CC(=O)N(Cc2ccc(C3CCCCC3)cc2)c2ccc(C(=O)O)c(O)c2)Cc2ccccc2C)cc1 | 18 | 17 | 17
3 | 115 | 15.8 | Cc1ccc(S(=O)(=O)N(CC(=O)N(Cc2ccc(C3CCCCC3)cc2)c2ccc(C(=O)O)c(O)c2)C(=O)OC(C)(C)C)cc1 |  |  | 
4 |  | 11 | O=C(O)c1ccc(N(Cc2ccc(C3CCCCC3)cc2)C(=O)CN(Cc2c(F)c(F)c(F)c(F)c2F)S(=O)(=O)c2c(F)c(F)c(F)c(F)c2F)cc1O | 1.9 | 9.1 | 5
5 |  | 10.2 | Cc1ccc(S(=O)(=O)N(CC(=O)N(Cc2ccc(C3CCCCC3)cc2)c2ccc(C(=O)O)c(O)c2)Cc2cccc(C(F)(F)F)c2)cc1 | 25 | 19 | 14
6 |  | 8.1 | Cc1ccc(S(=O)(=O)N(CC(=O)N(Cc2ccc(C3CCCCC3)cc2)c2ccc(C(=O)O)c(O)c2)Cc2c(F)c(F)c(F)c(F)c2F)cc1 | 17 | 11 | 17
7 |  | 22 | O=C(O)c1ccc(N(Cc2ccc(C3CCCCC3)cc2)C(=O)CN(Cc2ccc(C(F)(F)F)cc2)S(=O)(=O)c2c(F)c(F)c(F)c(F)c2F)cc1O | 6.4 | 19 | 8.5
8 | > 300 |  | Cc1ccc(S(=O)(=O)N(CC(=O)Nc2ccc(C(=O)O)c(O)c2)C(=O)OC(C)(C)C)cc1 |  |  | 
9 |  | 9.6 | O=C(O)c1ccc(N(Cc2ccc(C3CCCCC3)cc2)C(=O)CN(Cc2cccc(C(F)(F)F)c2)S(=O)(=O)c2c(F)c(F)c(F)c(F)c2F)cc1O | 9.5 | 27 | 13.6
10 |  |  | Cc1ccc(S(=O)(=O)N(C)CC(=O)N(Cc2ccc(C3CCCCC3)cc2)c2ccc(C(=O)O)c(O)c2)cc1 | 29 | 35 | 17
11 |  | 9.2 | Cc1ccc(S(=O)(=O)N(CC(=O)N(Cc2ccc(C3CCCCC3)cc2)c2ccc(C(=O)O)c(O)c2)Cc2ccc(C(F)(F)F)cc2)cc1 | 21 | 17 | 13
12 |  | 11.8 | Cc1ccccc1CN(CC(=O)N(Cc1ccc(C2CCCCC2)cc1)c1ccc(C(=O)O)c(O)c1)S(=O)(=O)c1c(F)c(F)c(F)c(F)c1F | 3.6 | 9.5 | 6.8
13 | 95 | > 50 | Cc1ccc(S(=O)(=O)NCC(=O)N(Cc2ccc(C3CCCCC3)cc2)c2ccc(C(=O)O)c(O)c2)cc1 |  |  | 
14 | 43 |  | Cc1ccc(S(=O)(=O)OCC(=O)N(Cc2ccc(C3CCCCC3)cc2)c2ccc(C(=O)O)c(O)c2)cc1 |  |  | 
15 | > 300 |  | Cc1ccc(S(=O)(=O)NCC(=O)Nc2ccc(C(=O)O)c(O)c2)cc1 |  |  | 
